Active and inactive are the calls of the source. The calls are words filed in the database; no cut-off is given here.
Assays:
[1] = biological target: T1, HDAC1 (histone deacetylase 1) (Homo sapiens, UniProt Q13547); assay: Inhibition of recombinant human C-terminal FLAG/His-tagged HDAC1 (1 to 482 residues) expressed in Sf9 insect cells at 50 uM using Z-(Ac)Lys-AMC as substrate measured after 90 mins by fluorescence assay relative to control; conditions: probe Z-(Ac)Lys-AMC
Outline: (§1)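 Incubated with inhibitor in DMSO and fluorogenic substrate Z-(Ac)Lys-AMC (126 µM, as added) for 90 min at 37 °C. Stopped with trichostatin A plus trypsin for 30 min at 37 °C; fluorescence read at ex 390/em 460 nm.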

[2] = biological target: T1, HDAC1 (histone deacetylase 1); assay: Inhibition of recombinant human C-terminal FLAG/His-tagged HDAC1 (1 to 482 residues) expressed in Sf9 insect cells at 10 uM using Z-(Ac)Lys-AMC as substrate measured after 90 mins by fluorescence assay relative to control; conditions: probe Z-(Ac)Lys-AMC; outline: as §1
[3] = biological target: T1, HDAC1 (histone deacetylase 1); assay: Inhibition of recombinant human C-terminal FLAG/His-tagged HDAC1 (1 to 482 residues) expressed in Sf9 insect cells at 1 uM using Z-(Ac)Lys-AMC as substrate measured after 90 mins by fluorescence assay relative to control; conditions: probe Z-(Ac)Lys-AMC; outline: as §1
[4] = biological target: T1, HDAC1 (histone deacetylase 1); assay: Inhibition of recombinant human C-terminal FLAG/His-tagged HDAC1 (1 to 482 residues) expressed in Sf9 insect cells at 25 uM using Z-(Ac)Lys-AMC as substrate measured after 90 mins by fluorescence assay relative to control; conditions: probe Z-(Ac)Lys-AMC; outline: as §1
[5] = biological target: T2, Protein deacetylase HDAC6 (Homo sapiens, UniProt Q9UBN7); assay: Inhibition of recombinant human full length N-terminal GST-tagged HDAC6 expressed in baculovirus infected Sf9 cells using Z-(Ac)Lys-AMC as substrate measured after 90 mins by fluorescence assay
T2 sequence (Q9UBN7 whole entry): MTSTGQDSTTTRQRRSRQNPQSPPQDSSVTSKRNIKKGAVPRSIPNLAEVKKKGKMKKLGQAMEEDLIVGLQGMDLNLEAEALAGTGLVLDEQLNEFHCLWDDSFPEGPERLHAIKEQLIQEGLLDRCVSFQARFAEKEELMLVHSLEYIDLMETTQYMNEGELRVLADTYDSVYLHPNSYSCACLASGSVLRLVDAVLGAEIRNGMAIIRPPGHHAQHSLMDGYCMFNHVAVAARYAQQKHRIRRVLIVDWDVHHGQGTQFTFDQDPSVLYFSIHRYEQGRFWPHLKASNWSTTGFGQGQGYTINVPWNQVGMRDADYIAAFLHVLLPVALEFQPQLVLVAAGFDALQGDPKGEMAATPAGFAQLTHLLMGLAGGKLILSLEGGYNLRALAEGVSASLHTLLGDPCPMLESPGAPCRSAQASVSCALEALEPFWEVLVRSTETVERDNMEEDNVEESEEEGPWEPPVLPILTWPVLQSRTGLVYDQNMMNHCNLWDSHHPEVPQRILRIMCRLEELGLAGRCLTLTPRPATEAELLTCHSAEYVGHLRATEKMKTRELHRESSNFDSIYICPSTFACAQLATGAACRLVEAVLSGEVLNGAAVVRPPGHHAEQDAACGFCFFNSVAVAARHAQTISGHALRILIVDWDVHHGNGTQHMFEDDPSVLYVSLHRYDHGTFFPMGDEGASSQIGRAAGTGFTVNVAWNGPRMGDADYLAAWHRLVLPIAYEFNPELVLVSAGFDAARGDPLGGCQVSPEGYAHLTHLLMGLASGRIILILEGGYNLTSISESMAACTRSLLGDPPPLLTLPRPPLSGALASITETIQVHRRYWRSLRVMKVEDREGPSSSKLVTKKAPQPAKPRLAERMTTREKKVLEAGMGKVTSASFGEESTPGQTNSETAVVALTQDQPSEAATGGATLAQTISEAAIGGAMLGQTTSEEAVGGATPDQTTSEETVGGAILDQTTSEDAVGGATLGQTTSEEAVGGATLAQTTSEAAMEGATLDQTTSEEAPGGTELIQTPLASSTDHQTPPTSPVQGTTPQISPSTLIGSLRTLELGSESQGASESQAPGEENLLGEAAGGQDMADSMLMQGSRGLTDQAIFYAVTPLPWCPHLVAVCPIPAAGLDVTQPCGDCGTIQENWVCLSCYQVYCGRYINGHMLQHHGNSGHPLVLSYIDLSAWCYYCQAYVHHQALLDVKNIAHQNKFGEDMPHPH

[6] = biological target: T3, Protein deacetylase HDAC6 (Homo sapiens) (UniProt Q9UBN7); assay: Inhibition of HDAC6 in human HCT-116 cells assessed as increase in Hsp90(AcLys294) acetylation at 10 uM measured after 12 to 24 hrs by Western blot analysis; format: cell-based; conditions: time 12-24 hrs
T3 sequence (whole entry): T2 sequence (Q9UBN7 whole entry)
Outline: (§2)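 HCT-116 or U937 cells treated at 10 µM for 12 and 24 h. […] Western blot used 40 µg total protein or 5 µg acid-extracted histone. Blots probed for cleaved PARP, acetylated tubulin, H3K9/14ac and Hsp90(AcLys294), normalized to GAPDH or H4. Compared with control cells by one-way ANOVA and Dunnett's test.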

U-937 [7] = assay: Cytotoxicity against human U-937 cells assessed as reduction in cell proliferation at 50 uM measured after 48 hrs by MTT assay relative to control; format: functional; set-up: scale not given: the % may be the effect or the level left
Outline: (§3)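 U937 cells grown in RPMI-1640 with 10% FBS, 2 mM L-glutamine and penicillin-streptomycin. 2.5×10^4 cells/well treated in triplicate at 50, 25, 10, 5 and 1 µM for 12, 24 or 48 h. MTT 0.5 mg/ml added for 3 h, plate centrifuged 5 min at 1200 rpm, crystals dissolved in isopropanol, A570 read. IC50 derived from the concentration series.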

U-937 [8] = assay: Cytotoxicity against human U-937 cells assessed as reduction in cell viability measured after 48 hrs by MTT assay; format: functional, cell-based; conditions: U-937, 48 h; outline: as §3
HCT-116 [9] = assay: Cytotoxicity against human HCT-116 cells assessed as cell viability at 50 uM measured after 48 hrs by MTT assay relative to control; format: functional; conditions: read-out: Activity
Outline: (§4)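 HCT-116 cells grown in DMEM with 10% FBS, 2 mM L-glutamine and antibiotics. 2.5×10^4 cells/well treated in triplicate at 50, 25, 10, 5 and 1 µM for 12, 24 or 48 h. Then MTT 0.5 mg/ml for 3 h, supernatant removed, formazan dissolved in isopropanol, absorbance read at 570 nm. IC50 derived from the concentration series.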

[10] = Inhibition of HDAC1/2/3/8 in human U-937 cells assessed as increase in H3K9/14 acetylation at 10 uM measured after 12 to 24 hrs by Western blot analysis; format: cell-based; conditions: u-937, 10 µM, time 12-24 hrs; outline: as §2
[11] = biological target: T3, Protein deacetylase HDAC6 (Homo sapiens); assay: Inhibition of HDAC6 in human U-937 cells assessed as increase in Hsp90(AcLys294) acetylation at 10 uM measured after 12 to 24 hrs by Western blot analysis; format: cell-based; conditions: time 12-24 hrs; outline: as §2
[12] = Inhibition of HDAC1/2/3/8 in human HCT-116 cells assessed as increase in H3K9/14 acetylation at 10 uM measured after 12 to 24 hrs by Western blot analysis relative to control; format: cell-based; conditions: hct-116, 10 µM, time 12-24 hrs; outline: as §2
Histone deacetylase 1 = Histone deacetylase 1 (Homo sapiens, UniProt Q13547); assay: Inhibition of recombinant human C-terminal FLAG/His-tagged HDAC1 (1 to 482 residues) expressed in Sf9 insect cells using Z-(Ac)Lys-AMC as substrate measured after 90 mins by fluorescence assay; outline: as §1
Chain of Histone deacetylase 1 (Q13547 whole entry, the tested form may be a part): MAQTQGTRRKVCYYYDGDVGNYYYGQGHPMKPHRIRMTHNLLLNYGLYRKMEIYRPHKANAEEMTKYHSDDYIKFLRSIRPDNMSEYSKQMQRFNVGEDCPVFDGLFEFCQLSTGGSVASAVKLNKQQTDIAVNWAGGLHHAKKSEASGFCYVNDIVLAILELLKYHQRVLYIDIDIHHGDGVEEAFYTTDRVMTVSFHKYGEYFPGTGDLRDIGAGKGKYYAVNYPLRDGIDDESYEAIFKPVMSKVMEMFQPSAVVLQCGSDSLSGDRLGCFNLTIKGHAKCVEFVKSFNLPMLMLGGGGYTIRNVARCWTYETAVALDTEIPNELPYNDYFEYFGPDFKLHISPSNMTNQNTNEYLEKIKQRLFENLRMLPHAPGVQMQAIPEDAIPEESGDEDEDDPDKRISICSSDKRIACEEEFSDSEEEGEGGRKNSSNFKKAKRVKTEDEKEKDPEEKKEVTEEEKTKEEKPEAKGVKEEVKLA

HCT-116 [13] = assay: Cytotoxicity against human HCT-116 cells assessed as reduction in cell viability measured after 24 hrs by MTT assay; format: functional, cell-based; conditions: HCT-116, 24 h; outline: as §4
[14] = biological target: T3, Protein deacetylase HDAC6 (Homo sapiens); assay: Inhibition of HDAC6 in human U-937 cells assessed as increase in alpha-tubulin acetylation at 10 uM measured after 12 to 24 hrs by Western blot analysis relative to control; format: cell-based; conditions: time 12-24 hrs; outline: as §2
HCT-116 [15] = assay: Cytotoxicity against human HCT-116 cells assessed as reduction in cell viability measured after 48 hrs by MTT assay; format: functional, cell-based; conditions: HCT-116, 48 h; outline: as §4
[16] = biological target: T3, Protein deacetylase HDAC6 (Homo sapiens); assay: Inhibition of HDAC6 in human HCT-116 cells assessed as increase in alpha-tubulin acetylation at 10 uM measured after 12 to 24 hrs by Western blot analysis relative to control; format: cell-based; conditions: time 12-24 hrs; outline: as §2
[17] = Stability of compound in pH 3 buffer assessed as parent compound remaining at 250 uM measured after 24 hrs by HPLC/UV/DAD method; format: physicochemical; conditions: read-out: Stabilty
Outline: (§5)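 10 mM DMSO stock diluted to 250 µM (2.5% DMSO) in 50 mM acetic acid, pH 3.0, and shaken 24 h at 25 °C. For solubility, samples filtered, diluted 1:2, quantified by HPLC-UV at 254 nm against a standard. For stability, percent remaining taken as the 24 h peak area over the T0 peak area. Triplicate analyses averaged.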

[18] = Solubility of compound in pH 3 buffer at 250 uM measured after 24 hrs by HPLC/UV/DAD method; format: physicochemical; conditions: pH 3, 24 h; outline: as §5

T1 sequence (Q13547 whole entry, the tested form may be a part): as above

## O=C(NO)c1ccc(Cn2c(=O)c(O)c(-c3cccnc3)c3ccccc32)cc1
[1]
  inhibition at 1.5 h, 50 µM: 96%
[2]
  inhibition at 1.5 h, 10 µM: 36%
[3]
  inhibition at 1.5 h, 1 µM: < 10%
[4]
  inhibition at 1.5 h, 25 µM: 82%
[5]
  IC50: 0.296 µM

## O=C(NO)c1ccc(COc2c(-c3ccccc3)c3ccccc3[nH]c2=O)cc1
[6]
  inhibition: Active
U-937 [7]
  Activity: 60%
U-937 [8]
  IC50: 27.9 µM
HCT-116 [9]
  viability at 50 µM: 10%
[10]
  inhibition (INH): Active
[11]
  inhibition: Active
[12]
  fold change (FC): 2
Histone deacetylase 1
  IC50: 6.6 µM
HCT-116 [13]
  IC50: 33.4 µM
[14]
  fold change (FC): > 9
HCT-116 [15]
  IC50: 15 µM
[16]
  fold change (FC): > 9
[5]
  IC50: 0.147 µM

## Cn1c(=O)c(OCc2ccc(C(=O)NO)cc2)c(-c2ccccc2)c2ccccc21
[1]
  inhibition at 1.5 h, 50 µM: 80%
[2]
  inhibition at 1.5 h, 10 µM: 26%
[3]
  inhibition at 1.5 h, 1 µM: < 10%
[4]
  inhibition at 1.5 h, 25 µM: 46%
[5]
  IC50: 0.519 µM

## O=C(NO)c1ccc(Cn2c(=O)c(O)c(-c3ccccc3)c3ccccc32)cc1
Histone deacetylase 1
  IC50: 11 µM
[5]
  IC50: 0.308 µM

## O=C(NO)c1ccc(COc2c(-c3ccccc3)c3ccccc3n(Cc3ccncc3)c2=O)cc1
Histone deacetylase 1
  IC50: 1.2 µM
[17]
  remaining at 24 h, 250 µM: > 95%
[18]
  solubility: Soluble
[5]
  IC50: 0.0841 µM

## O=C(NO)c1ccc(COc2c(-c3cccnc3)c3ccccc3n(Cc3ccncc3)c2=O)cc1
Histone deacetylase 1
  IC50: 1.7 µM
[5]
  IC50: 0.0453 µM

## Cn1c(=O)c(OCc2ccc(C(=O)NO)cc2)c(-c2cccnc2)c2ccccc21
Histone deacetylase 1
  IC50: 5.01 µM
[5]
  IC50: 0.046 µM

From ChEMBL document CHEMBL4732101, “Novel quinolone-based potent and selective HDAC6 inhibitors: Synthesis, molecular modeling studies and biological investigation” (Eur J Med Chem, 2021)
